Assay outcomes from PubChem BioAssay.
Shown are actives, neighbours in structure and some others; about 3.7% of the full set was active somewhere.
KCNK3 inh: human KCNK3 channel inhibition, primary screen; O14649; CHO-KCNK3 thallium flux, FluxOR fluorescence; active compounds read low; B-score at 10 µM; 340,000 compounds, 0.84% hits; AID 602410;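 active = B-score under library mean minus 4 SD, starting fluorescence ratio at most library mean plus 5 SD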;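 also: more negative B-score means stronger inhibition of thallium flux through KCNK3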
Kir21 block: inhibitors of mouse Kir2.1 inward-rectifier potassium channel. P35561. HEK293-Kir2.1, FluxOR thallium flux fluorescence; active compounds read low. B-score at 10 µM. 310,000 compounds, 0.85% hits;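 active = fluorescence ratio B-score at or below minus 3 SD of library scores, with starting-brightness B-score within 2 SD, cut at about -4.2 in these data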;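 also: channel flux triggered by added potassium and thallium sulfate stimulus; B-score of peak minus minimum fluorescence over baseline after thallium stimulus; more negative B-score means stronger Kir2.1 block with less thallium influx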
hERG protect: hERG (human) protection from proarrhythmic block; AID 1511; activation (rescue from dofetilide block), less the hit threshold, % at 10 µM; 310,000 compounds, 0.51% hits; Q12809; CHO-hERG, FluxOR thallium flux, dofetilide IC70 present;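 active = activation above the mean of controls blocked by dofetilide plus 5 SD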;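 also: thallium influx through hERG after potassium depolarization seen as dye fluorescence rise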
KCNK9 inh: inhibitors of human KCNK9 two-pore domain potassium channel; HEK293 KCNK9, FluxOR thallium flux fluorescence; active compounds read low; B-score at 10 µM; 310,000 compounds, 1.2% hits; Q9NPC2;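 active = ratio B-score over 3 SD below the library mean, with starting fluorescence within 5 SD of its mean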;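 also: negative B-score means less thallium flux so channel inhibition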
KCNQ1 inh: blocks the human KCNQ1 potassium channel; CHO-K1 KCNQ1, FluxOR thallium flux fluorescence; active compounds read high; B-score at 10 µM; 310,000 compounds, 1.3% hits; AID 2642;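 active = compounds whose thallium flux B-score, printed positive for inhibition, exceeds three library SD while starting fluorescence stays within three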;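 also: channel opened by potassium depolarization with thallium stimulus after 20 min compound exposure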
Target sequence (P51787 whole entry, looked up): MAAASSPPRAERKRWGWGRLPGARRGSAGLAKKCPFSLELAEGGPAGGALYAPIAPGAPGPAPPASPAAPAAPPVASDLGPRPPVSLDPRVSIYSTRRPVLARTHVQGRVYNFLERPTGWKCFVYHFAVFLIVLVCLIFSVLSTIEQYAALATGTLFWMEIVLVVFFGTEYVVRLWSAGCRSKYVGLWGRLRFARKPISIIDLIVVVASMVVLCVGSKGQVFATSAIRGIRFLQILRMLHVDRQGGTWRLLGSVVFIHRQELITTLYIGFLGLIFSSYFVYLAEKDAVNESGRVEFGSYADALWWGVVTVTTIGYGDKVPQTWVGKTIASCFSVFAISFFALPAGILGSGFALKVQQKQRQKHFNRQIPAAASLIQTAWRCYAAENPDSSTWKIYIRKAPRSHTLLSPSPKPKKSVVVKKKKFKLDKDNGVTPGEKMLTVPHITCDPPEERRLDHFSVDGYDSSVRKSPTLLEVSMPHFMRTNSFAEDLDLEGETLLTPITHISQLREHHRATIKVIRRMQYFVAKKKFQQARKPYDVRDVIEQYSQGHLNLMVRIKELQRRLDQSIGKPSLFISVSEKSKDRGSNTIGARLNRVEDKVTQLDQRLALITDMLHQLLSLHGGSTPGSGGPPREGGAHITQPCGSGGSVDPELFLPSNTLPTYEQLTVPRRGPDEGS
KCNQ1 pot: human KCNQ1 channel potentiation or activation | P51787 | CHO-K1 KCNQ1, thallium flux FluxOR fluorescence; active compounds read high | B-score at 10 µM | 310,000 compounds, 0.35% hits;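 active = fluorescence ratio B-score, a plate-corrected score, at least three library SD, with initial intensity B-score within 5 SD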
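System: CHO-K1 cells stably expressing KCNQ1 / Medium: assay buffer for compound exposure, DMSO matched across wells / Reagent: thallium- and potassium-containing depolarizing buffer / Compound: one concentration, matched DMSO / Incubation: 20 min compound pretreatment at room temperature / Measured by: kinetic FluxOR fluorescence, 10 s baseline plus 110 s post-stimulus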
Hits are given with their value; n = inactive; x = no result shown.

SMILES	KCNK3 inh	Kir21 block	hERG protect	KCNK9 inh	KCNQ1 inh	KCNQ1 pot
COC(=O)C1=C(C)N(Cc2ccccc2)C(=NCc2ccc(OC)cc2)N[C@H]1c1cccc(F)c1	n	-9.6	n	n	n	n
COc1cc(OC)cc(C(=O)NNC(=O)C(=O)Nc2cc(OC)c(Cl)cc2OC)c1	n	n	51	n	n	32
CCSc1nc2ccccc2n1Cc1ccccc1F	n	n	n	n	n	n
Cc1nnc(SCc2ccccc2F)n1NCc1cccs1	n	-4.2	n	n	n	n
O=[N+]([O-])c1ccc(NC(=S)N2CCc3ccccc32)cc1	n	n	n	n	9	n
CN(C)c1ccc(C(c2ccc(N(C)C)cc2)c2ccc([N+](=O)[O-])cc2)cc1	n	n	n	-7.8	n	n
COc1cccc(-c2ccc(C#N)c(OC(=O)c3ccc(Cl)cc3)n2)c1	n	n	n	n	n	n
CCOC(=O)c1oc2ccccc2c1NC(=O)c1ccc2c(c1)OCO2	n	n	n	n	n	n
CCN(CC)c1nc2ccccc2nc1C(C#N)C(=O)NCCCOC (stereo unspecified)	n	n	n	n	n	n
Cc1ccc(-c2cc(-c3ccc(F)cc3)c(C#N)c(N)n2)o1	n	n	n	n	n	n
CCCC(=O)Nc1nc2c(s1)COc1ccccc1-2	n	n	n	n	n	n
Cc1ccc(C)n1-c1ccc(C(=O)Nc2ccccc2F)cc1	n	n	n	n	n	n
COC(=O)C1=C(C)N(Cc2ccccc2)C(=NCCCCO)N[C@H]1c1ccccc1	x	-4.6	n	n	n	n
C/C(=N\NS(=O)(=O)c1ccc(C(C)(C)C)cc1)c1ccccc1	n	n	n	n	6	n
CC1Cc2ccccc2N1C(=S)NC(=O)c1ccco1 (stereo unspecified)	n	n	6.7	n	n	n
Cc1ccc(-c2cc(-c3ccc(Cl)cc3)c(C#N)c(N)n2)o1	n	-4.5	n	n	n	n
CC(C)(C)C(=O)NC(=S)NNC(=O)C(c1ccccc1)c1ccccc1	n	n	n	n	n	31
Cc1ccc(S(=O)(=O)N2CCN(S(C)(=O)=O)C2C)cc1 (stereo unspecified)	n	n	n	n	n	n
COC(=O)C1=C(C)N(Cc2ccccc2)C(=NCc2cc(OC)c(OC)c(OC)c2)N[C@H]1c1cccc(F)c1	n	-5.2	n	n	n	n
COc1ccc(CC(=O)Nc2nc3ccccc3[nH]2)cc1	n	n	n	n	n	n
COC(=O)c1cc(=O)n(Cc2ccc(F)cc2)c(=Nc2ccccc2)s1	n	n	n	n	6	n
COc1ccc(OCC(=O)N2CCC(n3nccc3NC(=O)C3CC3)CC2)cc1	n	n	n	n	n	n
Cc1cc(=O)cc(C)n1-c1ccc(F)cc1F	n	n	6.6	n	n	n
CCC(=NN=C(CC)c1ccccc1O)c1ccccc1O	-9.9	x	x	x	x	x
O=C(O)C(Cc1ccccc1)N1C(=O)c2c(Cl)c(Cl)c(Cl)c(Cl)c2C1=O (stereo unspecified)	n	n	n	n	6	n
SMILES	KCNK3 inh	Kir21 block	hERG protect	KCNK9 inh	KCNQ1 inh	KCNQ1 pot
COc1ccc(N(CC(=O)NCc2cccs2)S(=O)(=O)c2ccc(F)cc2)cc1	n	x	x	x	x	x
CN(C)S(=O)(=O)c1ccc(C(=O)NCc2nnc(SCC(=O)c3ccccc3)o2)cc1	n	n	n	n	n	n
CCC[C@H](CN[C@@H](CNC)[C@H](C)CC)NCCc1cc(C(F)(F)F)cc(C(F)(F)F)c1	n	-4.2	n	n	n	n
Cc1ccc(CSCc2nc3ccccc3[nH]2)cc1	n	n	n	n	n	n
O=C(CCNS(=O)(=O)c1ccccc1)OCC(=O)c1ccc(Cl)cc1	n	n	n	n	n	n
Clc1ccc(C2=C3CCCCn4c(-c5ccccc5)c[n+](c43)C2)cc1	n	n	n	n	7	n
COc1ccc(C2CC(c3ccccc3)=NN2c2ccc(S(N)(=O)=O)cc2)cc1 (stereo unspecified)	n	n	n	n	n	n
C=CCN(CC=C)C(=S)NC(=O)c1ccc(C)c(Br)c1	n	n	87	n	n	56
CCCNC(=O)C1CC(c2ccccc2C(F)(F)F)=NO1 (stereo unspecified)	n	n	n	n	n	n
CC(=O)Oc1ccc(C(c2ccc(OC(C)=O)cc2)c2ccccn2)cc1	n	-4.3	n	n	n	n
COc1ccc([C@H]2CC(=O)C=C(c3ccc(SC)cc3)C2)cc1	n	x	x	x	x	x
